Source: PubChem (several laboratories)
Efflux pump inh: inhibitors of Candida antifungal efflux pumps expressed in yeast. S. cerevisiae Candida pump triplex, Nile Red efflux. inhibition, % at 10 µM. actives 0.44% (n = 330,000);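 active = plate passing quality check with inhibition over a set limit, or well fluorescence over plate mean plus 4 SD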;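 also: Nile Red retained in pooled yeast measured as flow cytometry median fluorescence; 0% = buffer negative control and 100% = Enniatin B positive control; higher means more Nile Red kept so more efflux inhibition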
Neddylation inh: blocks human cullin neddylation | P61081+Q13564 | TR-FRET cullin neddylation, biochemical | inhibition, % at 25 µM | actives 0.58% (n = 360,000); in the data active = inhibition above about 36%
Pemphigus Ab inh: human desmoglein-3 autoantibody binding inhibition | actives 0.48% (n = 310,000) | P32926 | DSG3-coupled beads, scFv-anti-DSG3-GFP binding, flow cytometry; active compounds read low | binding (percent of control), % at 10 µM;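 active = binding more than 3 SD below its plate's average and above zero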;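 also: hits lower antibody fragment binding to DSG3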
Arrestin-AP2 inh: blocks beta-arrestin peptide binding to AP2 adaptin | FITC-arrestin peptide / GST-AP2 beads, flow cytometry; AP2 beta2 appendage carries R879A mutation | inhibition, % at 10 µM | actives 0.31% (n = 340,000);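 active = inhibition above a set limit, near 3 SD of compounds lacking own fluorescence, cut at about 54% in these data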;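 also: plate controls were DMSO wells for no effect and 5 µM unlabelled arrestin peptide for full effect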
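Material – AP2 appendage R879A on GSH beads · Buffer or medium – PBS with 0.05% Tween 20 and 0.1% BSA · Probe or stimulus – fluorescein-tagged arrestin peptide at 50 nM final · Incubation – compound with beads 12 min RT, then probe 1 h RT · Detection – high-throughput flow cytometry of beads, ex 488, em 535 nm · Evaluation – percent response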
Arr AP2 CP1: human beta-arrestin and AP2 interaction inhibition, cherry pick; shares compounds with Arrestin-AP2 inh; actives 2% (n = 1,300); AID 504908; inhibition, % at 10 µM; GST-AP2 beads, FITC arrestin peptide binding, flow cytometry; GST-fused beta2-adaptin appendage, R879A mutant;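 active = inhibition above a set limit, roughly 3 SD of non-fluorescent compound noise, cut at about 38% in these data; inactive = inhibition at or below that limit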;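 also: loss of bead fluorescence from 50 nM FITC arrestin peptide bound to appendage; 0% = negative control wells and 100% = excess unlabelled arrestin peptide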
GST-FITC bead: counter-screen for beta-arrestin AP2 inhibitors: GST-GSH bead binding. shares compounds with Arrestin-AP2 inh. GST-fluorescein binding to GSH beads, fluorescence. inhibition, % at 10 µM. actives 2% (n = 1,300). AID 588338;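 active = inhibition above 50%, about 3 SD of the inhibition seen with non-fluorescent compounds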;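 also: fluorescein maleimide labelled GST captured on 4 micron glutathione beads; higher means more loss of bead fluorescence from quenching or blocked binding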
Active calls of the source: *; . = not tested or not shown. The list is not random: actives were taken first. Their share in the collection is about 1.7%.

SMILES | Efflux pump inh | Neddylation inh | Pemphigus Ab inh | Arrestin-AP2 inh | Arr AP2 CP1 | GST-FITC bead
CCCCCCN1C=C/C(=C\C=C(C#N)C#N)c2ccccc21 | 0 | 0 | 110 | 75* | -8 | 8
COc1ccccc1N1CC(C(=O)Nc2ccc(C)c(S(=O)(=O)N3CCOCC3)c2)CC1=O (centres undefined) | 0 | -8 | . | -5 | . | .
CSc1ncccc1C(=O)N1CCCC(Nc2ccc(C)c(C)c2)C1 (centres undefined) | 0 | 1 | 102 | -3 | . | .
COc1ccc(NC(=O)CN(C)S(=O)(=O)c2ccc(Br)s2)cc1 | 0 | -15 | -22* | -4 | . | .
COc1ccc(F)cc1-c1cc(C(=O)Nc2ccc(NC(C)=O)cc2)[nH]n1 | . | 6 | . | . | . | .
O=C(CSc1nnc2n(C3CCCC3)c(=O)c3ccccc3n12)N1CCCCCC1 | 0 | 22 | 101 | -6 | . | .
CC(=O)NNC(=S)NC(=O)C(c1ccccc1)c1ccccc1 | 0 | 3 | 100 | -19 | . | .
O=C1NC(=O)/C(=C/c2ccco2)N1 | 0 | -24 | 106 | 4 | . | .
C/C(=N\NC(=O)Nc1ccccc1)c1ccc2ccccc2c1 | -1 | -14 | 95 | 93* | -6 | -1
COCCNC(=O)c1cccc(OC2CCN(Cc3ccccc3C)CC2)c1 | 0 | 3 | 111 | -2 | . | .
Cc1cc(C)cc(NC(=O)Cc2ccc(NC3=NC4CS(=O)(=O)CC4S3)cc2)c1 (centres undefined) | 0 | 7 | 105 | 2 | . | .
COc1ccc(NC(=O)CCN(c2ccc(OC)cc2)S(=O)(=O)c2ccc(C)c(C)c2)cc1 | . | -1 | 104 | 65* | 3 | -4
CC(=O)c1cccc(Nc2cc(C)nc3ccccc23)c1 | 0 | 3 | 105 | -2 | . | .
NS(=O)(=O)c1ccc(NC(=O)C2C3C=CC(C3)C2C(=O)O)cc1 (centres undefined) | 0 | 2 | 100 | 58* | 24 | -7
CC(=O)OC(COc1ccccc1)Cn1cnc2ccccc21 (centres undefined) | 0 | 0 | 92 | 55* | -6 | -12
COc1ccc(CNC(=O)/C=C/c2ccco2)cc1OC | 0 | -17 | 103 | -2 | . | .
Cc1cc(C(=O)OCC(=O)NCCc2ccccc2)c2ccccc2n1 | 0 | 7 | 103 | 54* | 4 | 1
CC(=O)/C(=N\Nc1ccccc1)Sc1nnc(-c2ccccc2)n1-c1ccccc1 | 0 | -3 | 94 | 91* | 8 | 5
Brc1cccc(CNCc2ccncc2)c1 | 0 | 4 | 116 | 20 | . | .
Cc1ccccc1NC(=O)CON=C(N)c1ccccc1 | 0 | 5 | 96 | -2 | . | .
COc1ccccc1C(=O)N/C(=C/c1ccccc1)C(=O)Nc1ccc(C(=O)O)cc1 | 0 | 7 | 97 | 9 | . | .
COCc1cccc(-c2csc(C(C)(NC(C)=O)c3ccc(OC)cc3)n2)c1 (centres undefined) | . | -1 | . | . | . | .
Cc1cc(C)c2sc(N(CCCN(C)C)C(=O)c3ccc(S(=O)(=O)N(C)C4CCCCC4)cc3)nc2c1 | 0 | 13 | 112 | 57* | -2 | -6
CCOc1ccc(NC(=O)CN2C(=O)C(C)SC(C)C2=O)cc1 (centres undefined) | 0 | -5 | . | 55* | -8 | -15
COc1ccccc1/C=C1/SC(=O)N(CCC(=O)Nc2ccc(S(=O)(=O)Nc3nccs3)cc2)C1=O | 0 | -8 | 100 | 61* | 3 | 2
SMILES | Efflux pump inh | Neddylation inh | Pemphigus Ab inh | Arrestin-AP2 inh | Arr AP2 CP1 | GST-FITC bead
CC(=O)NC1=NC(=O)/C(=C/c2cc(C)n(-c3cccc(C(=O)O)c3)c2C)S1 | . | -2 | . | -10 | . | .
COc1ccc(CNC(=O)c2cnccn2)cc1 | 0 | -2 | 102 | 8 | . | .
O=C(N/N=C/c1cccc([N+](=O)[O-])c1)C1COc2ccccc2O1 (centres undefined) | 0 | -33 | 108 | 58* | -5 | 1
COc1cc(OC)c(NC(=O)CC(=O)Nc2cc(Cl)c(OC)cc2OC)cc1Cl | 0 | -90 | 114 | 7 | . | .
O=C(CCOc1ccccc1)Nc1ccc(S(=O)(=O)N2CCCC2)cc1 | 0 | 5 | . | 7 | . | .
CCOc1ccc(-c2csc(NC(=O)CSCC(=O)O)n2)c2ccccc12 | 0 | -11 | 94 | 62* | 7 | 0
Cc1ccc(C(C)(C)NC(=O)C2CCC(=O)N(Cc3ccccc3F)C2)cc1 (centres undefined) | 0 | -1 | . | -4 | -5 | 3
CC(NC(=O)C12CC3CC(CC(C3)C1)C2)C(=O)N/N=C/C1=C(N2CCOCC2)C(=C\c2ccccc2)/CC1 (centres undefined) | 0 | 33 | 84 | -7 | . | .
Cc1ccc(NC(=O)c2cccnc2)cc1S(=O)(=O)N1CCOCC1 | 0 | 6 | 108 | -15 | 2 | -10
COCCN(C(=O)COC(=O)/C(=C/c1ccccc1)NC(C)=O)c1c(N)n(Cc2ccccc2)c(=O)[nH]c1=O | 2 | 2 | 101 | 59* | 10 | -1
Cc1cc(C)cc(NC(=O)C(=O)NCC2CCCN2S(=O)(=O)c2cccs2)c1 (centres undefined) | 0 | 5 | 97 | 69* | 2 | -8
COc1ccc(C2=NN(C(=O)CCCC(=O)O)C(c3cn(-c4ccccc4)nc3-c3ccccc3)C2)cc1 (centres undefined) | 0 | 15 | 97 | 1 | . | .
C/C(=N\NC(=O)CNc1ccc(F)cc1)c1cc2ccccc2o1 | 0 | -19 | 104 | 64* | 11 | 0
C/C(=C1/SC(N2CCCC2)=NC1=O)c1ccc(Br)cc1 | 0 | -28 | 110 | 79* | -12 | -6
Cc1cc(OCC(=O)Nc2nccs2)c2c(C)cc(=O)oc2c1 | 0 | -43 | 88 | 60* | 2 | -1
NS(=O)(=O)c1ccc(N/N=C/c2ccc(O)c(O)c2O)c([N+](=O)[O-])c1 | . | -64 | 28 | 78* | 41* | 14
O=C(C1CCN(S(=O)(=O)c2cc(Cl)ccc2Cl)CC1)N1CCOCC1 | 0 | 11 | . | 56* | -2 | -6
CCOC(=O)c1c(C)n(-c2ccccc2)c2ccc(O)cc12 | 0 | 19 | 100 | 2 | . | .
C=C1C(C(=O)Nc2cccc(OC)c2)C1C(=O)Nc1cccc(OC)c1 (centres undefined) | 0 | 7 | 81 | -4 | . | .
CN(C)CCCNC(=O)C[C@H]1C[C@H](C(=O)N2CCCCC2)[C@@]2(CCc3ccccc3)c3[nH]c4cc(-c5ccco5)ccc4c3CCN2C1=O | 1 | . | 96 | -1 | . | .
O=C(Nc1ccccc1F)n1ncc2cc(Cl)ccc21 | 0 | -12 | 87 | 62* | -2 | -4
CCC(C)NC(=O)C1CCC(CNS(=O)(=O)c2cccc3nsnc23)CC1 (centres undefined) | 0 | -25 | . | 54* | 2 | 1
